Drawing on ChEMBL document CHEMBL1141839, “Antifungal jujubogenin saponins from Colubrina retusa” (1999), this text covers Activity and MIC for four compounds.

Test [1] relates to Cryptococcus neoformans. The test is described as follows: Antifungal activity against Cryptococcus neoformans after 48 hrs. It is filed as functional. In a few lines:
(§1)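 C. neoformans grown in Mycophil broth to the desired density, then seeded into 96-well plates (modified NCCLS microdilution). Pure compounds added at final 50, 10 and 2 μg/mL. Incubation 48 h, 30 °C, with growth assessed per concentration. MIC is the lowest tested level showing no growth. Amphotericin B positive control.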

For test [2], the system named is Aspergillus fumigatus. Nature of the test: Antifungal activity against Aspergillus fumigatus after 48 hrs. In kind it is functional. In a few lines: (§2)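 A. fumigatus spores gently scraped from fungal growth and used as inoculum in a 96-well adaptation of the NCCLS protocol. Pure compounds at final 50, 10 and 2 μg/mL. Incubated 48 h at 30 °C, with growth read at each concentration. MIC is the lowest tested concentration without growth. Amphotericin B positive control.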

In test [3] the test system is Candida albicans. Nature of the test: Antifungal activity against Candida albicans after 24 hrs. It is filed as functional. The gist of the method: (§3)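 Modified NCCLS broth microdilution in 96-well format. C. albicans grown in SDB to the desired density and seeded into wells. Pure compounds tested at final 50, 10 and 2 μg/mL. Incubated 24 h at 37 °C, with growth scored at each level. MIC is the lowest tested concentration with no growth. Amphotericin B served as positive control.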

Test [4] relates to Cryptococcus neoformans. The test is described as follows: Antifungal activity against Cryptococcus neoformans at 2 ug/mL after 48 hrs. It is filed as functional, organism-based. The gist of the method: as §1
Test [5] relates to Candida albicans. Nature of the test: Antifungal activity against Candida albicans at 2 ug/mL after 24 hrs. In kind it is functional, organism-based. In a few lines:
as §3

Test [6] concerns Aspergillus fumigatus. Nature of the test: Antifungal activity against Aspergillus fumigatus at 2 ug/mL after 48 hrs. It is filed as functional, organism-based. In a few lines:
as §2

≈ marks a conversion by molar mass, not a printed value. Calls of active or inactive are those of the source. The rule behind the calls is not given here. Where only a bound is given, the exact number is not on record here.

As to `CC(C)=C[C@H]1C[C@](C)(O)[C@@H]2[C@H]3CC[C@@H]4[C@@]5(C)CC[C@H](O[C@@H]6OC[C@H](O)[C@H](O[C@@H]7O[C@H](CO)[C@@H](O)[C@H](O)[C@H]7O)[C@H]6O[C@@H]6O[C@@H](COC(=O)CC(=O)O)[C@H](O)[C@H]6O)C(C)(C)[C@@H]5CC[C@@]4(C)[C@@]34CO[C@@]2(C4)O1`, the outcome in the test with Cryptococcus neoformans [1], in the test with Aspergillus fumigatus [2] and with Candida albicans [3] was inactive.
As to `C[C@@H]1[C@H](O)[C@@H](C)/C=C/C=C/C=C/C=C/C=C/C=C/C=C/[C@H](O[C@@H]2O[C@H](C)[C@@H](O)[C@H](N)[C@@H]2O)C[C@@H]2O[C@](O)(C[C@@H](O)C[C@@H](O)[C@H](O)CC[C@@H](O)C[C@@H](O)CC(=O)O[C@H]1C)C[C@H](O)[C@H]2C(=O)O`, the result with Cryptococcus neoformans [4], with Candida albicans [5] and in the test on Aspergillus fumigatus [6] was Active.
One may read the MIC as the least concentration at which growth counts as inhibited. Low readings indicate inhibition by little substance, high ones a need for much substance. With `CC(C)=C[C@H]1C[C@](C)(O)[C@@H]2[C@H]3CC[C@@H]4[C@@]5(C)CC[C@H](O[C@@H]6OC[C@H](O)[C@H](O[C@@H]7O[C@H](CO)[C@@H](O)[C@H](O)[C@H]7O)[C@H]6O[C@@H]6O[C@@H](CO)[C@H](O)[C@H]6O)C(C)(C)[C@@H]5CC[C@@]4(C)[C@@]34CO[C@@]2(C4)O1`, the MIC against Cryptococcus neoformans [1], in the test with Aspergillus fumigatus [2] and against Candida albicans [3] was 50 µg/mL (≈ 55.6 µM) throughout.
As to `CC(C)=C[C@H]1C[C@](C)(O)[C@@H]2[C@H]3CC[C@@H]4[C@@]5(C)CC[C@H](O[C@@H]6OC[C@H](O)[C@H](O[C@@H]7O[C@H](CO)[C@@H](O)[C@H](O)[C@H]7OC(=O)/C=C/c7ccc(O)cc7)[C@H]6O[C@@H]6O[C@@H](CO)[C@H](O)[C@H]6O)C(C)(C)[C@@H]5CC[C@@]4(C)[C@@]34CO[C@@]2(C4)O1`, the MIC against Cryptococcus neoformans [1] is 50 µg/mL (≈ 47.8 µM); in the test on Aspergillus fumigatus [2], more than 50 µg/mL; with Candida albicans [3], more than 50 µg/mL.
